Assays:
Rattus norvegicus [1] = experiment: Biodistribution of the radio labelled compound (azido-[125I]-IPAPP) in rat heart after 30 min of intravenous injection; assay type: ADME, organism-based; conditions: in vivo, 0.5 h
Method in brief: (§1)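 Rats received the radioligand in 0.2 mL saline into the femoral vein under ether anesthesia. They were killed by cardiac excision at set times post-injection. Organs were removed and gamma-counted at about 50% efficiency. % dose/organ was calculated against diluted aliquots of the injected material. Values are the average of three rats.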

Rattus norvegicus [2] = experiment: Biodistribution of the radio labelled compound (azido-[125I]-IPAPP) in rat heart after 2 min of intravenous injection; assay type: ADME, organism-based; conditions: in vivo; method in brief: as §1
Rattus norvegicus [3] = experiment: Ratio of biodistribution of the radio labelled compound ([125I]IPAPP) in rat brain to rat blood after 2 min of intravenous injection; assay type: ADME, organism-based
Method in brief: (§2)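 Rats, three per time point, received the radioligand in 0.2 mL saline into the femoral vein under ether anesthesia. They were killed by cardiac excision at 2, 15 or 30 min. Brain and blood were removed and gamma-counted at about 50% efficiency. Percent dose per organ was taken as tissue counts divided by diluted aliquots of the injected material.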

Rattus norvegicus [4] = experiment: Biodistribution of the radio labelled compound (azido-[125I]-IPAPP) in rat brain after 15 min of intravenous injection; assay type: ADME, organism-based; conditions: in vivo; method in brief: as §1
Rattus norvegicus [5] = experiment: Biodistribution of the radio labelled compound (azido-[125I]-IPAPP) in rat liver after 30 min of intravenous injection; assay type: ADME, organism-based; conditions: in vivo, 0.5 h; method in brief: as §1
Rattus norvegicus [6] = experiment: Biodistribution of the radio labelled compound (azido-[125I]-IPAPP) in rat blood after 2 min of intravenous injection; assay type: ADME, organism-based; conditions: in vivo; method in brief: as §1
Rattus norvegicus [7] = experiment: Biodistribution of the radio labelled compound (azido-[125I]-IPAPP) in rat brain after 2 min of intravenous injection; assay type: ADME, organism-based; conditions: in vivo; method in brief: as §1
Rattus norvegicus [8] = experiment: Biodistribution of the radio labelled compound (azido-[125I]-IPAPP) in rat muscle after 15 min of intravenous injection; assay type: ADME, organism-based, Muscle tissue; conditions: in vivo; method in brief: as §1
Rattus norvegicus [9] = experiment: Biodistribution of the radio labelled compound (azido-[125I]-IPAPP) in rat blood after 30 min of intravenous injection; assay type: ADME, organism-based; conditions: in vivo, 0.5 h; method in brief: as §1
Rattus norvegicus [10] = experiment: Biodistribution of the radio labelled compound (azido-[125I]-IPAPP) in rat brain after 30 min of intravenous injection; assay type: ADME, organism-based; conditions: in vivo, 0.5 h; method in brief: as §1
Rattus norvegicus [11] = experiment: Biodistribution of the radio labelled compound (azido-[125I]-IPAPP) in rat heart after 15 min of intravenous injection; assay type: ADME, organism-based; conditions: in vivo; method in brief: as §1
Rattus norvegicus [12] = experiment: Biodistribution of the radio labelled compound (azido-[125I]-IPAPP) in rat liver after 2 min of intravenous injection; assay type: ADME, organism-based; conditions: in vivo; method in brief: as §1
Rattus norvegicus [13] = experiment: Biodistribution of the radio labelled compound (azido-[125I]-IPAPP) in rat blood after 15 min of intravenous injection; assay type: ADME, organism-based; conditions: in vivo; method in brief: as §1
Rattus norvegicus [14] = experiment: Biodistribution of the radio labelled compound (azido-[125I]-IPAPP) in rat lungs after 30 min of intravenous injection; assay type: ADME, organism-based, Lung; conditions: in vivo, 0.5 h; method in brief: as §1
Rattus norvegicus [15] = experiment: Biodistribution of the radio labelled compound (azido-[125I]-IPAPP) in rat lungs after 15 min of intravenous injection; assay type: ADME, organism-based, Lung; conditions: in vivo; method in brief: as §1
Rattus norvegicus [16] = experiment: Ratio of biodistribution of the radio labelled compound ([125I]IPAPP) in rat brain to rat blood after 30 min of intravenous injection; assay type: ADME, organism-based; conditions: 0.5 h; method in brief: as §2
Rattus norvegicus [17] = experiment: Biodistribution of the radio labelled compound (azido-[125I]-IPAPP) in rat lungs after 2 min of intravenous injection; assay type: ADME, organism-based, Lung; conditions: in vivo; method in brief: as §1
Rattus norvegicus [18] = experiment: Biodistribution of the radio labelled compound (azido-[125I]-IPAPP) in rat muscle after 2 min of intravenous injection; assay type: ADME, organism-based, Muscle tissue; conditions: in vivo; method in brief: as §1
Rattus norvegicus [19] = experiment: Ratio of biodistribution of the radio labelled compound ([125I]IPAPP) in rat brain to rat blood after 15 min of intravenous injection; assay type: ADME, organism-based; method in brief: as §2
Rattus norvegicus [20] = experiment: Biodistribution of the radio labelled compound (azido-[125I]-IPAPP) in rat liver after 15 min of intravenous injection; assay type: ADME, organism-based; conditions: in vivo; method in brief: as §1
Rattus norvegicus [21] = experiment: Biodistribution of the radio labelled compound (azido-[125I]-IPAPP) in rat muscle after 30 min of intravenous injection; assay type: ADME, organism-based, Muscle tissue; conditions: in vivo, 0.5 h; method in brief: as §1
Rattus norvegicus [22] = experiment: Ratio of biodistribution of the radio labelled compound (azido-[125I]-IPAPP) in rat brain to rat blood after 30 min of intravenous injection; assay type: ADME, organism-based; conditions: 0.5 h
Rattus norvegicus [23] = experiment: Ratio of biodistribution of the radio labelled compound (azido-[125I]-IPAPP) in rat brain to rat blood after 2 min of intravenous injection; assay type: ADME, organism-based
Rattus norvegicus [24] = experiment: Ratio of biodistribution of the radio labelled compound (azido-[125I]-IPAPP) in rat brain to rat blood after 15 min of intravenous injection; assay type: ADME, organism-based

Dose/organ (Rattus norvegicus [1]) [%] | Dose/organ (Rattus norvegicus [2]) [%] | Dose/organ (Rattus norvegicus [4]) [%] | Dose/organ (Rattus norvegicus [5]) [%] | Dose/organ (Rattus norvegicus [6]) [%] | Dose/organ (Rattus norvegicus [7]) [%] | Dose/organ (Rattus norvegicus [8]) [%] | Dose/organ (Rattus norvegicus [9]) [%] | Dose/organ (Rattus norvegicus [10]) [%] | Dose/organ (Rattus norvegicus [11]) [%] | Dose/organ (Rattus norvegicus [12]) [%] | Dose/organ (Rattus norvegicus [13]) [%] | Dose/organ (Rattus norvegicus [14]) [%] | Dose/organ (Rattus norvegicus [15]) [%] | Dose/organ (Rattus norvegicus [17]) [%] | Dose/organ (Rattus norvegicus [18]) [%] | Dose/organ (Rattus norvegicus [20]) [%] | Dose/organ (Rattus norvegicus [21]) [%] | Structure (SMILES) | other results
0.262 | 2.34 | 0.91 | 18.9 | 6.99 | 1.68 | 13.6 | 1.96 | 0.935 | 0.309 | 13.1 | 2.23 | 4.16 | 3.15 | 14.2 | 6.51 | 19.4 | 11.8 | Nc1ccc(CCN2CCN(c3cccc(C(F)(F)F)c3)CC2)cc1I | Ratio (Rattus norvegicus [3]): 2.63; Ratio (Rattus norvegicus [16]): 4.76; Ratio (Rattus norvegicus [19]): 4.92
0.372 | 1.4 | 0.667 | 28.5 | 9.74 | 0.503 | 16.6 | 2.76 | 0.75 | 0.548 | 32.5 | 3.21 | 1.73 | 2.15 | 6.5 | 11.8 | 34.3 | 14.4 | [N-]=[N+]=Nc1ccc(CCN2CCN(c3cccc(C(F)(F)F)c3)CC2)cc1I | Ratio (Rattus norvegicus [22]): 2.53; Ratio (Rattus norvegicus [23]): 0.499; Ratio (Rattus norvegicus [24]): 1.99

Reference: ChEMBL document CHEMBL1124409, “Preparation and biodistribution of 1-[2-(3-[125I]iodo-4-aminophenyl)ethyl]-4-[3-(trifluoromethyl) phenyl]piperazine and 1-[2-(3-[125I]iodo-4-azidophenyl)ethyl]-4-[3-(trifluoromethyl)phenyl] piperazine” (J Med Chem, 1989)
